Measurements of several laboratories.
Compare with care: the assays were run in different laboratories.
Organism: Pseudomonas aeruginosa
Effect on: microbial growth

CC(C)Oc1c(NC(=O)c2ccc(NC(=O)[C@H](CC(N)=O)NC(=O)c3ccc(NC(=O)c4cc(=O)c(O)c[nH]4)cc3)cc2)ccc(C(=O)Nc2ccc(C(=O)O)cc2)c1O
MIC (PA14): > 64 µg/mL

Cc1ccc(C)n1-c1ccc(-c2nnc(-c3ccc(O)cc3)[nH]2)cc1
MIC (broth dilution; ATCC10145; 18 h): 250 µg/mL

CC(C)Oc1c(NC(=O)c2ccc(NC(=O)[C@H](CC(N)=O)NC(=O)c3ccc(NC(=O)c4ccc(C(F)(F)F)cc4)cc3)cc2)ccc(C(=O)Nc2ccc(C(=O)O)cc2)c1O
MIC (PA14): > 64 µg/mL

CC(C)(C)OCC1NC(=O)C(C(=O)NC(C(=O)NC2C(=O)N3C2SC(C)(C)C3C(=O)O)c2ccccc2)=C1O (stereo not shown)
MIC: 12.5 µg/mL

CCCCCCC/C=C/C(=O)N1C(=O)/C(=C(/C)O)C(=O)C1CCC(=O)O (stereo not shown)
MIC (PA01): > 200 µg/mL

CC(C)Oc1c(NC(=O)c2ccc(NC(=O)[C@H](CC(N)=O)NC(=O)c3ccc(CCNC(=O)c4ccc(C#N)cc4)cc3)cc2)ccc(C(=O)Nc2ccc(C(=O)O)cc2)c1O
MIC (PA14): > 64 µg/mL

COC1CN(Cc2ccc3cc4c(c(O)c3c2)C(=O)C2=C(O)[C@]3(O)C(=O)C(C(N)=O)=C(O)[C@@H](N(C)C)[C@@H]3C[C@@H]2C4)C1
MIC (broth dilution; ATCC27853): 32 µg/mL

CCCCCCC#Cc1cncc(-c2nnc(SCc3ccc([N+](=O)[O-])cc3)n2C)c1
MIC: ≥ 20 µg/mL

CCCC(=O)Oc1c(C)c(O)c(C(=O)/C=C/c2ccccc2)c(OC)c1C
MIC (broth dilution; ATCC27853): 5000 µg/mL

CC(C)Oc1c(NC(=O)c2ccc(NC(=O)[C@H](CC(N)=O)NC(=O)c3ccc(NC(=O)c4ccc([N+](=O)[O-])cc4)cc3)cc2)ccc(C(=O)Nc2ccc(C(=O)O)c(F)c2)c1O
MIC (PA14): > 64 µg/mL

CCCNc1nc(Cl)c2c(c1O)C(=O)C1=C(O)[C@]3(O)C(=O)C(C(N)=O)=C(O)[C@@H](N(C)C)[C@@H]3C[C@@H]1C2.Cl.Cl.Cl
MIC (broth dilution; ATCC27853): 32 µg/mL

CCCCCCC/C=C/C(=O)N1C(=O)/C(=C(\O)C2CCNCC2)C(=O)C1CC(C)C (stereo not shown)
MIC (PA01): 25 µg/mL

NC[C@@H]1CN[C@H](CNC(=O)c2cc3ccc(-c4ccc(F)cc4)cc3[nH]2)C1
MIC (broth dilution; PAO1): 25 µg/mL

CN(C)[C@@H]1C(O)=C(C(N)=O)C(=O)[C@@]2(O)C(O)=C3C(=O)c4c(cc5ccc(-c6ccccc6)cc5c4O)C[C@H]3C[C@@H]12
MIC (broth dilution; ATCC27853): 32 µg/mL

CCCCCCC#Cc1cncc(-c2nnc(SCc3ccc(C#N)cc3)n2C)c1
MIC: ≥ 20 µg/mL

CN(C)CCCNc1nc(Cl)c2c(c1O)C(=O)C1=C(O)[C@]3(O)C(=O)C(C(N)=O)=C(O)[C@@H](N(C)C)[C@@H]3C[C@@H]1C2.Cl
MIC (broth dilution; ATCC27853): > 32 µg/mL

COc1cc(Cc2cnc(N)nc2N)cc(OC)c1OC
MIC (broth dilution; 24 h): 8 µg/mL

Cc1ccc(C)n1-c1ccc(-c2n[nH]c(=S)[nH]2)cc1
MIC (broth dilution; ATCC10145; 18 h): 8 µg/mL

CC1=NN(CNc2ccccc2)C(=O)C1=NNn1c(-c2ccccc2)nc2ccccc2c1=O
MIC (broth dilution; 24 h): 111 µM

CN(C)[C@@H]1C(O)=C(C(N)=O)C(=O)[C@@]2(O)C(O)=C3C(=O)c4c(cc5ccc(CN6CC(F)C6)cc5c4O)C[C@H]3C[C@@H]12
MIC (broth dilution; ATCC27853): 32 µg/mL

CCCCCCC/C=C/C(=O)N1C(=O)/C(=C(\O)c2ccc(OCOCCOC)cc2)C(=O)C1CC(C)C (stereo not shown)
MIC (PA01): > 200 µg/mL

CC(C)Oc1c(NC(=O)c2ccc(NC(=O)[C@H](CC(N)=O)NC(=O)c3ccc(NC(=O)c4ccc(C#N)c(F)c4)cc3)cc2)ccc(C(=O)Nc2ccc(C(=O)O)cc2)c1O
MIC (PA14): 8 µg/mL

Cc1cccc2nc(-c3ccc([N+](=O)[O-])o3)[nH]c12
MIC (broth dilution; ATCC27853): > 64 µg/mL

CC(C)C1NC(=O)C(C(=O)NC(C(=O)NC2C(=O)N3C2SC(C)(C)C3C(=O)O)c2ccccc2)=C1O (stereo not shown)
MIC: 50 µg/mL

CN(C)[C@@H]1C(O)=C(C(N)=O)C(=O)[C@@]2(O)C(O)=C3C(=O)c4c(O)c(NC(=O)CNC(C)(C)C)nc(F)c4C[C@H]3C[C@@H]12.Cl.Cl
MIC (broth dilution; ATCC27853): > 32 µg/mL

CC(C)Oc1c(NC(=O)c2ccc(NC(=O)[C@H](CC(N)=O)NC(=O)c3ccc(NC(=O)c4ccc(C#N)cc4)cc3)cc2)ccc(C(=O)NC2CCNCC2)c1O
MIC (PA14): > 64 µg/mL

Brc1cccc(NCc2ccc(Oc3ccccn3)cc2)c1
MIC: > 50 µg/mL

O=c1cc(-c2ccc(O)c(O)c2)oc2cc(O)cc(O)c12
MIC (broth dilution; PAO1): 256 µg/mL

O=C(O)c1cn(C2CC2)c2cc(N3CCNCC3)c(F)cc2c1=O
MIC (broth dilution; ATCC27853): 16 µg/mL

CN(C)c1cc(NC(=O)CNC(C)(C)C)c(O)c2c1C[C@H]1C[C@H]3[C@H](N(C)C)C(O)=C(C(N)=O)C(=O)[C@@]3(O)C(O)=C1C2=O
MIC (broth dilution; ATCC27853): 8 µg/mL

COc1cccc(NCc2ccc(Oc3ccccn3)cc2)c1
MIC: > 25 µg/mL

CC1=NN(CNc2ccc(Cl)cc2)C(=O)C1=NNn1c(-c2ccccc2)nc2ccccc2c1=O
MIC (broth dilution; 24 h): 51.5 µM

O=[N+]([O-])c1ccc(O)c2ncccc12
MIC (broth dilution; ATCC27853): 16 µg/mL

CC(C)Oc1c(NC(=O)c2ccc(NC(=O)[C@H](CC(N)=O)NC(=O)c3ccc(NC(=O)c4ccc(NC(N)=O)cc4)cc3)cc2)ccc(C(=O)Nc2ccc(C(=O)O)cc2)c1O
MIC (PA14): > 64 µg/mL

O=C(CCCCCC[P+](c1ccccc1)(c1ccccc1)c1ccccc1)Nc1cc(O)c(O)c(O)c1.[Br-]
MIC (broth dilution; ATCC27853; 18 h): > 32 µg/mL

COc1c(C)c(OC)c2c(c1C)OC(c1ccccc1)CC2=O (stereo not shown)
MIC (broth dilution; ATCC27853): 5000 µg/mL

CC1(C)S[C@@H]2[C@H](NC(=O)C(C(=O)O)c3ccccc3)C(=O)N2[C@H]1C(=O)O (stereo partly shown)
MIC (broth dilution): > 200 µM
